# From ChEMBL document CHEMBL4715721, “Synthesis and optimization of novel allylated mono-carbonyl analogs of curcumin (MACs) act as potent anti-inflammatory agents against LPS-induced acute lung injury (ALI) in rats” (Eur J Med Chem, 2016)
# Columns and labels:
# [1] = Cytotoxicity against human HL7702 cells assessed as cell survival rate at 10 uM incubated for 24 hrs by MTT assay; assay type: cell-based; conditions: HL7702 (L02) cells, read-out: Activity
# Outline: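 HL-7702 human normal hepatic cells exposed to 10 μM compound for 24 h; viability measured by MTT assay and given as survival rate, mean ± SD of three experiments.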
# RAW264.7 [2] = assay: (§1) Cytotoxicity against mouse RAW264.7 cells assessed as cell survival rate at 10 uM; assay type: cell-based; conditions: raw264.7, 10 µM
# RAW264.7 [3] = assay: Antiinflammatory activity in mouse RAW264.7 cells assessed as decrease in LPS-induced IL-6 secretion at 10 microM incubated for 30 mins followed by LPS stimulation and measured after 24 hrs by ELISA relative to control; assay type: functional; conditions: RAW264.7, 24.5 h, time 1470 min
# Outline: (§2)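 RAW264.7 cells in DMEM with 10% FBS at 37 °C, 5% CO₂; pretreated with 10 μM for 30 min, then LPS 0.5 μg/mL for 24 h. Medium TNF-α and IL-6 measured by ELISA and normalized to total protein of viable cells; percent inhibition, mean ± SD of three experiments.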
# RAW264.7 [4] = assay: Antiinflammatory activity in mouse RAW264.7 cells assessed as decrease in LPS-induced TNF-alpha secretion at 10 microM incubated for 30 mins followed by LPS stimulation and measured after 24 hrs by ELISA relative to control; assay type: functional; conditions: RAW264.7, 24.5 h, time 1470 min; outline: as §2
# [5] = Chemical stability of compound in PBS buffer containing 5% DMSO at pH 7.4 measured every 5 mins for 25 mins by UV-Vis absorption spectral analysis; assay type: physicochemical; conditions: pH 7.4, 25 min
# Outline: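 Compound diluted from 1 mM stock in phosphate buffer pH 7.4 containing 5% DMSO; UV-visible spectra recorded from 250 to 600 nm at 25 °C in a 1 cm quartz cuvette, every 5 min for 25 min.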
# [6] = Aqueous kinetic solubility of compound at pH 7.4; assay type: physicochemical; conditions: read-out: Kinetic_solubility
# [7] = Octanol-water partition coefficient, logP of compound; assay type: physicochemical
# [8] = as §1; assay type: cell-based; conditions: RAW264.7 cells, read-out: Activity
Stabilty [5],solubility kinetic [6] [mg/mL],logP [7],Structure (SMILES),"viability at 24 h, 10 µM [1] [%]",Activity (RAW264.7 [2]),inhibition at 10 µM (RAW264.7 [3]) [%],inhibition at 10 µM (RAW264.7 [4]) [%],viability at 10 µM [8] [%]
,,,C=CCc1cc(/C=C2\CN(C(=O)c3ccc(C)cc3)C/C(=C\c3ccc(O)c(CC=C)c3)C2=O)ccc1O,70.1,Non-Toxic,81.5,,
Stable,,,C=CCc1cc(/C=C/C(=O)/C=C/c2ccc(O)c(CC=C)c2)ccc1O,73.3,Non-Toxic,59.6,7.15,
,19.4,3.21,C=CCc1cc(/C=C2\CN(C3CC3)C/C(=C\c3ccc(N4CCOCC4)cc3)C2=O)ccc1O,94.3,,59.8,8.19,
,17.1,3.5,C=CCc1cc(/C=C2\CN(C3CC3)C/C(=C\c3ccc(N(C)C)cc3)C2=O)ccc1O,89.4,,74.4,35,
,,,C=CCc1cc(/C=C2\CN(S(=O)(=O)c3ccccc3)C/C(=C\c3ccc(O)c(CC=C)c3)C2=O)ccc1O,63.4,,24.8,,< 70
,,,C=CCc1cc(/C=C2\CN(CC)C/C(=C\c3ccc(O)c(CC=C)c3)C2=O)ccc1O,79.6,Non-Toxic,67.6,,
,,4.33,C=CCc1cc(/C=C2\CN(C3CC3)C/C(=C\c3ccc(N4CCCC4)cc3)C2=O)ccc1O,95.5,,49.9,17.6,
,,,C=CCc1cc(/C=C2\CN(C)C/C(=C\c3ccc(O)c(CC=C)c3)C2=O)ccc1O,80.3,Non-Toxic,57.1,,
,,,C=CCc1cc(/C=C2\CN(C(C)C)C/C(=C\c3ccc(O)c(CC=C)c3)C2=O)ccc1O,85.1,Non-Toxic,71.6,,
